Test [1] is described as follows: RPL19A-GFP modulators, yeast TOR pathway, confirmation, cell-based, S. cerevisiae, flow cytometry, cherry picks, mother/daughter gates (AID 2270;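 active means GFP response below 50% of the DMSO control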). To be noted: S. cerevisiae RPL19A-GFP strain, 3 h, at 10 µM, stronger effect = lower value, 100 = same GFP as DMSO wells.
A short description of test [2]: LAP4-GFP expression modulators in yeast, confirmation, cell-based, cherry picks, flow cytometry, mother/daughter gates (AID 2271;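 active means GFP response above 150% of the DMSO control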;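 further: ratio of sample to DMSO plate mean so 100% equals DMSO level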). To be noted: S. cerevisiae LAP4-GFP strain, 3 h, at 10 µM, stronger effect = higher value, 100 means same as DMSO control. The gist of the method:
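Measured by: GFP by flow cytometry. Test system: GFP-fusion yeast strain. Input: yeast cells seeded at OD600 of 0.2. Timing: 30 °C, 3 h compound incubation, rotating. Buffer or medium: synthetic complete medium for yeast. Benchmarks: DMSO-only negative wells, rapamycin 400 ng/mL positive wells. Compound: 10 µM single dose.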
On the technique in general: In flow cytometry, cells or beads pass a laser one at a time.

Test [3] in a line: modulators of MEP2-GFP levels in yeast, confirmation, S. cerevisiae, flow cytometry GFP, cherry picks (AID 2272;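 active means GFP response above 150% of the DMSO control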;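 further: ratio of well signal to plate DMSO mean so 100% equals DMSO level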). The conditions noted are these: S. cerevisiae MEP2-GFP strain, 3 h, at 10 µM, stronger effect = higher value.
The nature of test [4]: AGP1-GFP expression modulators, hit retest, confirmation, cell-based, flow cytometry, S. cerevisiae, cherry picks (AID 2273).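 Further: median GFP channel fluorescence over the whole cell population gate.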 The conditions noted are these: S. cerevisiae AGP1-GFP strain, 3 h, at 10 µM.
Test [5] is described as follows: modulators of CIT2-GFP expression in yeast, confirmation, S. cerevisiae, GFP fusion, cherry picks, mother/daughter gates (AID 2274). The conditions noted are these: S. cerevisiae CIT2-GFP strain, flow cytometry, 3 h, at 10 µM, stronger effect = higher value.
The mark [6] stands for this setting: measured here: daughter cell gate.
The mark [7] stands for this setting: measured here: mother cell gate.
Setting [8] is: measured here: daughter cell gate response.
The mark [9] stands for this setting: measured here: mother cell gate response.

The structures appear in SMILES notation. Activity calls are given as the source filed them.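 How the source made its calls, unless noted: active means GFP response above 150% of the DMSO level; inconclusive means fewer than 70 events counted for a yeast strain; inactive means the rest.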

Consider `Cc1ccc(C(=O)c2nocc2C(=O)c2cccs2)cc1`, for which the GFP response vs DMSO in test [1] is 98.7% (inactive); in test [1] (setting [6]), 93.6%; in test [1] (setting [7]), 99.8%; in test [3], 95.4% (inactive). For the same compound, the results for the GFP response relative to DMSO in test [2], in test [2] (setting [8]) and in test [2] (setting [9]) were 123% (inactive), 111% and 128%, respectively. In addition, the GFP response, % of DMSO in test [4] was 89.9% (inactive); in test [5], 80.6% (inactive); in test [5] (setting [6]) it was 79.7%; in test [5] (setting [7]), 80.5%.
Take `O=C1ON=C(c2ccccc2)/C1=C/c1ccco1`: the GFP response vs DMSO in test [1] is 95.8% (inactive); in test [1] (setting [6]) it was 86.4%; in test [1] (setting [7]), 85.2%; in test [3], 141% (inactive). Besides, the values for the GFP response relative to DMSO in test [2], in test [2] (setting [8]) and in test [2] (setting [9]) were 169% (active), 137% and 161%, respectively. Moreover, the GFP response, % of DMSO was 89.2% (inactive) in test [4], 83.5% (inactive) in test [5], 92.7% in test [5] (setting [6]) and 70% in test [5] (setting [7]).
`Cc1ccn2c(NC3CCCCC3)c(C(C)C)nc2c1`: the GFP response vs DMSO in test [1] is 99.4% (inactive); in test [1] (setting [6]) it was 99.4%; in test [1] (setting [7]) it was 99.2%; in test [3], 100% (inactive). The GFP response relative to DMSO was 101% (inactive) in test [2], 101% in test [2] (setting [8]) and 100% in test [2] (setting [9]). The GFP response, % of DMSO in test [4] is 100% (inactive); in test [5], 101% (inactive); in test [5] (setting [6]), 103%; in test [5] (setting [7]) it was 101%.
For the compound `COc1ccccc1C(=O)NNC(=S)NC(=O)c1cccs1`, the GFP response vs DMSO in test [1] is 116% (inactive); in test [1] (setting [6]) it was 126%; in test [1] (setting [7]) it was 107%; in test [3], 128% (inactive). In addition, the GFP response relative to DMSO is 225% (active) in test [2], 181% in test [2] (setting [8]) and 202% in test [2] (setting [9]). Further, the GFP response, % of DMSO in test [4] is 89.6% (inactive); in test [5] it was 121% (inactive); in test [5] (setting [6]), 124%; in test [5] (setting [7]) it was 108%.
For the compound `CCc1nnc(NC(=O)c2nc(S(=O)(=O)Cc3ccc(C)cc3)ncc2Cl)s1`, the GFP response vs DMSO was 98.2% (inactive) in test [1], 99.1% in test [1] (setting [6]), 98.6% in test [1] (setting [7]) and 102% (inactive) in test [3]. Also, the GFP response relative to DMSO in test [2] is 105% (inactive); in test [2] (setting [8]), 105%; in test [2] (setting [9]) it was 102%. Further, the GFP response, % of DMSO in test [4] was 103% (inactive); in test [5] it was 101% (inactive); in test [5] (setting [6]), 102%; in test [5] (setting [7]), 99.1%.
With `Cc1ccc(C(=O)/C=C/C(=O)c2ccc(C)cc2)cc1`, the GFP response vs DMSO in test [1] is 103% (inactive); in test [1] (setting [6]) it was 104%; in test [1] (setting [7]) it was 97.7%; in test [3], 101% (inactive). Also, the GFP response relative to DMSO in test [2] is 195% (active); in test [2] (setting [8]), 190%; in test [2] (setting [9]), 201%. The GFP response, % of DMSO in test [4] is 111% (inactive); in test [5] it was 95.9% (inactive); in test [5] (setting [6]) it was 100%; in test [5] (setting [7]) it was 84.8%.
With `CCCc1[nH]nc2c1C(c1cccc(OC)c1)C(C#N)=C(N)O2` (configuration not stated), the GFP response vs DMSO in test [1] is 103% (inactive); in test [1] (setting [6]), 101%; in test [1] (setting [7]) it was 103%; in test [3] it was 105% (inactive). For the same compound, the GFP response relative to DMSO in test [2] is 98.2% (inactive); in test [2] (setting [8]), 95.9%; in test [2] (setting [9]) it was 97.3%. The GFP response, % of DMSO in test [4] was 98.6% (inactive); in test [5] it was 102% (inactive); in test [5] (setting [6]) it was 97.4%; in test [5] (setting [7]), 103%.
For `CCOc1cc(/C=C2/N=C(c3ccc4c(c3)OCO4)OC2=O)ccc1OC(C)=O`, the GFP response vs DMSO was 92% (inactive) in test [1], 87.5% in test [1] (setting [6]), 94.2% in test [1] (setting [7]) and 101% (inactive) in test [3]. In addition, the GFP response relative to DMSO in test [2] was 95.7% (inactive); in test [2] (setting [8]), 95.9%; in test [2] (setting [9]), 96.2%. Moreover, the GFP response, % of DMSO was 103% (inactive) in test [4], 97.3% (inactive) in test [5], 95.6% in test [5] (setting [6]) and 98.1% in test [5] (setting [7]).
For the compound `Oc1c(C(Nc2cccc(C(F)(F)F)c2)c2ccncc2)ccc2cccnc12` (configuration not stated), the GFP response vs DMSO in test [1] was 105% (inactive); in test [1] (setting [6]) it was 104%; in test [1] (setting [7]) it was 102%; in test [3] it was 112% (inactive). The values for the GFP response relative to DMSO in test [2], in test [2] (setting [8]) and in test [2] (setting [9]) were 135% (inactive), 120% and 136%, respectively. For the same compound, the GFP response, % of DMSO was 94% (inactive) in test [4], 99.3% (inactive) in test [5], 102% in test [5] (setting [6]) and 94.5% in test [5] (setting [7]).
In the case of `CC1=NNC(=O)/C1=C\c1cn(-c2ccccc2)nc1-c1cccs1`, the GFP response vs DMSO is 92.6% (inactive) in test [1], 88% in test [1] (setting [6]), 89.6% in test [1] (setting [7]) and 103% (inactive) in test [3]. Moreover, the figures for the GFP response relative to DMSO in test [2], in test [2] (setting [8]) and in test [2] (setting [9]) were 288% (active), 122% and 269%, respectively. For the same compound, the GFP response, % of DMSO is 120% (inactive) in test [4], 119% (inactive) in test [5], 93.8% in test [5] (setting [6]) and 114% in test [5] (setting [7]).
`Cc1nn(C(=O)c2ccco2)c(C)c1Sc1ccccc1`: the GFP response vs DMSO in test [1] is 95.6% (inactive); in test [1] (setting [6]), 97%; in test [1] (setting [7]), 94.4%; in test [3] it was 101% (inactive). The GFP response relative to DMSO in test [2] is 97.7% (inactive); in test [2] (setting [8]) it was 99%; in test [2] (setting [9]), 95.4%. The GFP response, % of DMSO in test [4] is 97% (inactive); in test [5], 98.6% (inactive); in test [5] (setting [6]), 99.3%; in test [5] (setting [7]), 98.2%.
Take `CCCCCCc1cc2cc(-c3nnc(-c4ccccc4OC)o3)c(=O)oc2cc1O`: the GFP response vs DMSO is 98.7% (inactive) in test [1], 99.3% in test [1] (setting [6]), 98.4% in test [1] (setting [7]) and 106% (inactive) in test [3]. The figures for the GFP response relative to DMSO in test [2], in test [2] (setting [8]) and in test [2] (setting [9]) were 111% (inactive), 105% and 111%, respectively. For the same compound, the GFP response, % of DMSO in test [4] is 99.1% (inactive); in test [5] it was 100% (inactive); in test [5] (setting [6]), 101%; in test [5] (setting [7]), 98.2%.
Regarding `COc1cccc(CC(=O)OC(C)C(=O)Nc2ncc(Cl)cc2Cl)c1` (configuration not stated), the GFP response vs DMSO in test [1] is 101% (inactive); in test [1] (setting [6]) it was 99.8%; in test [1] (setting [7]), 101%; in test [3], 102% (inactive). For the same compound, the GFP response relative to DMSO was 96.2% (inactive) in test [2], 97.2% in test [2] (setting [8]) and 97.2% in test [2] (setting [9]). In addition, the GFP response, % of DMSO was 91.1% (inactive) in test [4], 97.8% (inactive) in test [5], 98.1% in test [5] (setting [6]) and 95.5% in test [5] (setting [7]).
For `CCOC(=O)CSC1=NC(=O)/C(=C\c2ccc(Cl)cc2)S1`, the GFP response vs DMSO is 96.5% (inactive) in test [1], 87.9% in test [1] (setting [6]), 94.6% in test [1] (setting [7]) and 103% (inactive) in test [3]. Further, the GFP response relative to DMSO in test [2] is 197% (active); in test [2] (setting [8]) it was 150%; in test [2] (setting [9]) it was 186%. Besides, the GFP response, % of DMSO in test [4] was 116% (inactive); in test [5], 88.9% (inactive); in test [5] (setting [6]), 81.6%; in test [5] (setting [7]) it was 88.2%.
`O=c1c2c(-c3ccc(Cl)cc3)csc2ncn1/N=C/c1cccc([N+](=O)[O-])c1O`: the GFP response vs DMSO in test [1] is 99.3% (inactive); in test [1] (setting [6]), 99.3%; in test [1] (setting [7]), 98.6%; in test [3], 99.5% (inactive). Moreover, the values for the GFP response relative to DMSO in test [2], in test [2] (setting [8]) and in test [2] (setting [9]) were 97.7% (inactive), 95% and 99.5%, respectively. Besides, the GFP response, % of DMSO was 96.2% (inactive) in test [4], 99.3% (inactive) in test [5], 98.3% in test [5] (setting [6]) and 98% in test [5] (setting [7]).
With `COc1ccccc1NC(=O)c1ccc(N)cc1`, the GFP response vs DMSO in test [1] is 98% (inactive); in test [1] (setting [6]) it was 98%; in test [1] (setting [7]) it was 98.1%; in test [3], 99.5% (inactive). Moreover, the GFP response relative to DMSO was 100% (inactive) in test [2], 102% in test [2] (setting [8]) and 100% in test [2] (setting [9]). Further, the GFP response, % of DMSO in test [4] is 98.7% (inactive); in test [5], 102% (inactive); in test [5] (setting [6]), 104%; in test [5] (setting [7]) it was 101%.
For the compound `COc1ccccc1N1CCN(C2CCCN(Cc3cc(F)cc(F)c3)C2)CC1` (configuration not stated), the GFP response vs DMSO in test [1] was 96% (inactive); in test [1] (setting [6]), 97.3%; in test [1] (setting [7]) it was 95.9%; in test [3], 99.3% (inactive). Further, the GFP response relative to DMSO is 98.9% (inactive) in test [2], 97.5% in test [2] (setting [8]) and 98.4% in test [2] (setting [9]). Also, the GFP response, % of DMSO was 102% (inactive) in test [4], 103% (inactive) in test [5], 99.3% in test [5] (setting [6]) and 104% in test [5] (setting [7]).

For the origin of these results see PubChem BioAssay.
